Laboratory results taken from ChEMBL document CHEMBL6115033, “Discovery of a Pyrazolopyridinone-Based MYC Inhibitor That Selectively Engages Intracellular c-MYC and Disrupts MYC-MAX Heterodimerization” (J Med Chem, 2025).
Calls of active or inactive are those of the source. No cut-off for these calls is given here.

Legend:
[1] = test system: MDA-MB-468; assay: Antiproliferative activity against human MDA-MB-468 cells assessed as cell viability incubated for 96 hrs by MTT assay; assay type: functional, cell-based; conditions: MDA-MB-468, 96 h
Method in brief: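 Adherent cells (2000/well) attached overnight, then exposed to compounds at 0.14–100 µM for 96 h in DMEM with 10% FBS. MTT at 0.5 mg/mL for 4 h in the dark, formazan dissolved in DMSO, absorbance at 570 nm. Compounds were freshly prepared in DMSO, with DMSO below 1%.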

[2] = Antiproliferative activity against human P493-6 cells expressing MYC assessed as inhibition of cell proliferation incubated for 96 hrs by cell titer glo assay; assay type: functional, cell-based; conditions: P493-6, 96 h
Method in brief: (§1)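 P493-6 cells (3000/well, RPMI) were seeded overnight at 37 °C, then given compounds at final 0.14–100 µM for 96 h. MYC-off cells were pretreated with 0.1 µg/mL tetracycline for 72 h. Read-out was CellTiter-Glo luminescence after equilibration to room temperature. IC50 was determined in high-MYC and MYC-off cells.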

[3] = Antiproliferative activity against tetracycline-treated human P493-6 cells expressing MYC assessed as inhibition of cell proliferation incubated for 96 hrs by cell titer glo assay; assay type: functional, cell-based; conditions: P493-6, 96 h; method in brief: as §1
[4] = test system: P493-6; assay: Antiproliferative activity against human P493-6 cells expressing MYC assessed as inhibition of cell proliferation at 25 uM incubated for 96 hrs by cell titer glo assay; assay type: functional, cell-based
Method in brief: (§2)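 P493-6 cells, either untreated (high MYC) or MYC-off after 0.1 µg/mL tetracycline for 72 h, were exposed to 25 µM for 96 h. Read-out was % survival by CellTiter-Glo luminescence. Mean ± SD, n = 6, unpaired t-test.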

[5] = test system: P493-6; assay: Antiproliferative activity against tetracycline-treated human P493-6 cells expressing MYC assessed as inhibition of cell proliferation at 25 uM incubated for 96 hrs by cell titer glo assay; assay type: functional, cell-based; method in brief: as §2
[6] = target: T1, c-Myc/c-Max (Homo sapiens) (UniProt P01106+P61244); assay: Disruption of MYC-MAX interaction in human P493-6 cells at 25 uM incubated for 3 to 12 hrs by Western blot analysis; assay type: cell-based; conditions: time 3-12 hrs
T1 sequence (P01106 whole entry): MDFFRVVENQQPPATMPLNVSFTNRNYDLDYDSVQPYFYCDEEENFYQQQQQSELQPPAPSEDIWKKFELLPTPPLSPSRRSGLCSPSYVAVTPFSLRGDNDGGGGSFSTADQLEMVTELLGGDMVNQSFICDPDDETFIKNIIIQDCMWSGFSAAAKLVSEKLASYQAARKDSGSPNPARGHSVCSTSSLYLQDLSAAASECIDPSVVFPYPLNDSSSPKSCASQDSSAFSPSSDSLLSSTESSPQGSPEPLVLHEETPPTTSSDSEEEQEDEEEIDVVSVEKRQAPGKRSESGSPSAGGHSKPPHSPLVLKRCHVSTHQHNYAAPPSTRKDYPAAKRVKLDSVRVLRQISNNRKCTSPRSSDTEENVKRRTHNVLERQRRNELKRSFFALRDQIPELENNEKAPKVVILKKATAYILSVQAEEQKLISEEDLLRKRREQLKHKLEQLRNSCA
T1 sequence (P61244 2-160 partner limits assumed): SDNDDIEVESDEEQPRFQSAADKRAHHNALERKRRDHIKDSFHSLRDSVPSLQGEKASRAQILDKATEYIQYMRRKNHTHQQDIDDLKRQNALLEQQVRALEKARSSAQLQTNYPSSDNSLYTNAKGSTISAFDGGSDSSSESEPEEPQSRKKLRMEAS
Method in brief: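 Cells were given 25 µM or DMSO for 0, 3, 5 and 12 h. Cytoplasmic and nuclear lysate fractions were pooled. 2 mg protein was immunoprecipitated with MYC antibody overnight, then protein A/G beads for 4 h at 4 °C. Bound MAX was detected by western blot and quantified relative to MYC; MAX input was also measured.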

[7] = target: T1, c-Myc/c-Max (Homo sapiens); assay: Disruption of MYC-MAX interaction in human MDA-MB-468 cells at 25 uM incubated for 3 to 12 hrs by immunofluorescence analysis; assay type: cell-based; conditions: time 3-12 hrs
[8] = target: T1, c-Myc/c-Max (Homo sapiens); assay: Disruption of MYC-MAX interaction in human P493-6 cells assessed as reduction in myc level at 25 uM; assay type: cell-based
[9] = test system: MDA-MB-468; assay: Downregulation of CDC25C mRNA expression in human MDA-MB-468 cells at 25 uM incubated for 12 hrs by qRT-PCR analysis; assay type: functional, cell-based
Method in brief: (§3)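 Cells (500,000/well) were cultured with or without 25 µM for the indicated time. Total RNA was extracted with TRIzol and reverse-transcribed. qPCR used SYBR green with target-gene primers, reported as ΔΔCT.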

[10] = test system: MDA-MB-468; assay: Downregulation of E2F2 mRNA expression in human MDA-MB-468 cells at 25 uM incubated for 12 hrs by qRT-PCR analysis; assay type: functional, cell-based; method in brief: as §3
[11] = test system: P493-6; assay: Downregulation of CDC25C mRNA expression in human P493-6 cells at 25 uM incubated for 12 hrs by qRT-PCR analysis; assay type: functional, cell-based; method in brief: as §3
[12] = test system: P493-6; assay: Downregulation of E2F1 mRNA expression in human P493-6 cells at 25 uM incubated for 12 hrs by qRT-PCR analysis; assay type: functional, cell-based; method in brief: as §3
[13] = test system: MDA-MB-468; assay: Downregulation of CCNA2 mRNA expression in human MDA-MB-468 cells at 25 uM incubated at 48 hrs by qRT-PCR analysis; assay type: functional, cell-based; method in brief: as §3
[14] = test system: MDA-MB-468; assay: Downregulation of CDC25C mRNA expression in human MDA-MB-468 cells at 25 uM incubated at 48 hrs by qRT-PCR analysis; assay type: functional, cell-based; method in brief: as §3
[15] = test system: MDA-MB-468; assay: Downregulation of E2F1 mRNA expression in human MDA-MB-468 cells at 25 uM incubated at 48 hrs by qRT-PCR analysis; assay type: functional, cell-based; method in brief: as §3
[16] = test system: MDA-MB-468; assay: Downregulation of E2F2 mRNA expression in human MDA-MB-468 cells at 25 uM incubated at 48 hrs by qRT-PCR analysis; assay type: functional, cell-based; method in brief: as §3
[17] = test system: MDA-MB-468; assay: Downregulation of SKP2 mRNA expression in human MDA-MB-468 cells at 25 uM incubated at 48 hrs by qRT-PCR analysis; assay type: functional, cell-based; method in brief: as §3
[18] = Induction of apoptosis in human P493-6 cells assessed as viable cells at 25 uM incubated for 24 hrs by Annexin V/PI staining based flow cytometry analysis (reference value: 90.8%); assay type: functional; conditions: read-out: Activity
[19] = Induction of apoptosis in human P493-6 cells assessed as early apoptotic cells at 25 uM incubated for 24 hrs by Annexin V/PI staining based flow cytometry analysis (reference value: 2.52 %); assay type: functional
[20] = Induction of apoptosis in human P493-6 cells assessed as necrotic cells at 50 uM incubated for 24 hrs by Annexin V/PI staining based flow cytometry analysis (reference value: 0.11 %); assay type: functional
[21] = test system: MDA-MB-468; assay: Induction of apoptosis in human MDA-MB-468 cells cultured as 3D spheroids assessed as inhibition of cell growth incubated for 5 days; assay type: functional, cell-based; conditions: time 5.0 day
Method in brief: (§4)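 Cells plated at 4000 per well in low-attachment 24-well plates and grown in Mammocult medium for 48 h to form mammospheres. Spheres then exposed to 25 uM compound for 5 days, with untreated control wells. Read-out was imaging of the mammospheres formed.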

[22] = test system: MCF7; assay: Induction of apoptosis in human MCF7 cells cultured as 3D spheroids assessed as inhibition of cell growth incubated for 5 days; assay type: functional, cell-based; conditions: time 5.0 day; method in brief: as §4
[23] = Toxicity in mouse implanted with human MDA-MB-468 cells assessed as change in body weight at 10 mg/kg, po; assay type: organism-based; conditions: in vivo
[24] = test system: P493-6; assay: Induction of apoptosis in human P493-6 cells assessed as effect on caspase-3 level at 50 uM incubated for 24 hrs
[25] = test system: MDA-MB-468; assay: Induction of apoptosis in human MDA-MB-468 cells assessed as effect on caspase-3 level at 50 uM incubated for 24 hrs
[26] = target: T1, c-Myc/c-Max (Homo sapiens); assay: Disruption of MYC-MAX interaction in human MDA-MB-468 cells at 25 uM incubated for 12 hrs by proximity ligation assay
[27] = test system: MDA-MB-468; assay: Induction of apoptosis in human MDA-MB-468 cells assessed as effect on cleaved PARP level at 50 uM incubated for 24 hrs
[28] = test system: MDA-MB-468; assay: Antitumor activity against human MDA-MB-468 cells xenografted in mouse assessed as reduction in mYC expression at 10 mg/kg, sc measured at 14 to 26 days by IHC analysis; conditions: time 14-26 day

N#Cc1cc2c(-c3ccc(Cl)cc3)nn(-c3ccccc3)c2[nH]c1=O
IC50 [1]: 13.5 µM
IC50 [2]: 15.2 µM
IC50 [3]: 58.9 µM
Activity [4]: Active
Activity [5]: Active
Activity [6]: Active
Activity [7]: Active
Activity [8]: Active
Activity [9]: Active
Activity [10]: Active
Activity [11]: Active
Activity [12]: Active
Activity [13]: Active
Activity [14]: Active
Activity [15]: Active
Activity [16]: Active
Activity [17]: Active
viability at 25 µM [18]: 85.5%
Activity [19]: 3.1%
Activity [20]: 0.11%
Activity [21]: Active
Activity [22]: Active
Activity [23]: Non-toxic
Activity [24]: Active
Activity [25]: Active
Activity [26]: Active
Activity [27]: Active
Activity [28]: Active
